Activity calls are given as the source filed them. No cut-off for these calls is given here.
Key:
[1] = Inhibition of Penicillium decumbens alpha-L-rhamnosidase assessed as p-nitrophenol release after 30 mins by spectrophotometry
In short: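 Penicillium decumbens enzyme assayed at pH 4.5 with the appropriate p-nitrophenyl glycoside. Substrate, diluted enzyme and inhibitor were incubated 30 min at 37 °C, then stopped with 400 mM Na2CO3. Released p-nitrophenol was read at 400 nm.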

[2] = target: T1, Beta-mannosidase (Rattus norvegicus) (UniProt Q4FZV0); experiment: Inhibition of rat epididymis beta-mannosidase assessed as p-nitrophenol release at 1000 uM after 30 mins by spectrophotometry
T1 sequence (whole entry): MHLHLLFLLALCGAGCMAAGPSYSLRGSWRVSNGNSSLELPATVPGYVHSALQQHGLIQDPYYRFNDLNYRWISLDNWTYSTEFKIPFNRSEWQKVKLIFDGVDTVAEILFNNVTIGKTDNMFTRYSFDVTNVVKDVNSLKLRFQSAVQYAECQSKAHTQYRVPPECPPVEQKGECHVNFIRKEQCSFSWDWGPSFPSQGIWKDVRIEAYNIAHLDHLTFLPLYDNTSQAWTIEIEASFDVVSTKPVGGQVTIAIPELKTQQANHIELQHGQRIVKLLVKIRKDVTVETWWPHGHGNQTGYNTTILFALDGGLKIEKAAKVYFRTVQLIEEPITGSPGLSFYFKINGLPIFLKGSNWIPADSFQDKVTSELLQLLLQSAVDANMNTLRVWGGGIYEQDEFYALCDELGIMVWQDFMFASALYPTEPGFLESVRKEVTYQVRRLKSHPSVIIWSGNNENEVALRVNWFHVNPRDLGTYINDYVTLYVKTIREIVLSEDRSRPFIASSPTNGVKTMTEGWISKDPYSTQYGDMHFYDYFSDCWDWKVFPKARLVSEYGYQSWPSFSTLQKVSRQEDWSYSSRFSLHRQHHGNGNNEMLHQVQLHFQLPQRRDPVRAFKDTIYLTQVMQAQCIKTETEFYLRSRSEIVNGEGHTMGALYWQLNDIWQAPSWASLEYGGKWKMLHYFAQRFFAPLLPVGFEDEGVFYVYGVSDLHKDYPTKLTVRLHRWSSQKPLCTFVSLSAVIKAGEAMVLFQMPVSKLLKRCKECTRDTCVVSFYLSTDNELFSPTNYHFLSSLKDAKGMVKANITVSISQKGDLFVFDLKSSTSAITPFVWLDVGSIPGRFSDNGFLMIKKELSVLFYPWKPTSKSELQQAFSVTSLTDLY
In short: (§1)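 p-Nitrophenyl glycoside substrates: Penicillium decumbens α-L-rhamnosidase at pH 4.5, bovine epididymis α-L-fucosidase at pH 5.5, bovine liver β-galactosidase at pH 6.8. β-Mannosidase came from rat epididymal fluid purified from epididymis, with p-nitrophenyl-β-D-mannoside at pH 5.2. Enzyme, substrate and inhibitor were incubated 30 min at 37 °C. The reaction was stopped with 400 mM Na2CO3, and p-nitrophenol was read at 400 nm.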

[3] = target: T2, Tissue alpha-L-fucosidase (Bos taurus) (UniProt Q2KIM0); experiment: Inhibition of bovine epididymis alpha-L-fucosidase assessed as p-nitrophenol release at 1000 uM after 30 mins by spectrophotometry; in short: as §1
T2 sequence (whole entry): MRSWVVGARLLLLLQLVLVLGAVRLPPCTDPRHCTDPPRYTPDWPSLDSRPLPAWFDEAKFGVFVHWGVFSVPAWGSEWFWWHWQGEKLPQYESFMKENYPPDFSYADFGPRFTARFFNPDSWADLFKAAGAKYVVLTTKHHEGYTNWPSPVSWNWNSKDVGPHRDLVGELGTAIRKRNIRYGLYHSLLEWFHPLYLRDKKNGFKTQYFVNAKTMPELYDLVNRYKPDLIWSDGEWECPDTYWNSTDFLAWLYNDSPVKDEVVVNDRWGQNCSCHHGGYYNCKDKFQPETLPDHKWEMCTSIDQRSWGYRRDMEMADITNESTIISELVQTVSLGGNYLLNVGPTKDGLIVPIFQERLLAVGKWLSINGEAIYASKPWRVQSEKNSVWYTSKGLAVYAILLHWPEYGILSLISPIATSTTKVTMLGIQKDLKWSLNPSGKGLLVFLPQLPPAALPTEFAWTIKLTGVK

[4] = target: Lysosomal alpha-glucosidase (Rattus norvegicus, UniProt Q6P7A9); experiment: Inhibition of rat liver lysosome alpha-glucosidase assessed as p-nitrophenol release after 30 mins measured spectrometrically at 400 nm
[5] = target: T3, Beta-galactosidase (Bos taurus, UniProt Q58D55); experiment: Inhibition of bovine liver beta-galactosidase assessed as p-nitrophenol release after 30 mins by spectrophotometry
T3 sequence (Q58D55 whole entry): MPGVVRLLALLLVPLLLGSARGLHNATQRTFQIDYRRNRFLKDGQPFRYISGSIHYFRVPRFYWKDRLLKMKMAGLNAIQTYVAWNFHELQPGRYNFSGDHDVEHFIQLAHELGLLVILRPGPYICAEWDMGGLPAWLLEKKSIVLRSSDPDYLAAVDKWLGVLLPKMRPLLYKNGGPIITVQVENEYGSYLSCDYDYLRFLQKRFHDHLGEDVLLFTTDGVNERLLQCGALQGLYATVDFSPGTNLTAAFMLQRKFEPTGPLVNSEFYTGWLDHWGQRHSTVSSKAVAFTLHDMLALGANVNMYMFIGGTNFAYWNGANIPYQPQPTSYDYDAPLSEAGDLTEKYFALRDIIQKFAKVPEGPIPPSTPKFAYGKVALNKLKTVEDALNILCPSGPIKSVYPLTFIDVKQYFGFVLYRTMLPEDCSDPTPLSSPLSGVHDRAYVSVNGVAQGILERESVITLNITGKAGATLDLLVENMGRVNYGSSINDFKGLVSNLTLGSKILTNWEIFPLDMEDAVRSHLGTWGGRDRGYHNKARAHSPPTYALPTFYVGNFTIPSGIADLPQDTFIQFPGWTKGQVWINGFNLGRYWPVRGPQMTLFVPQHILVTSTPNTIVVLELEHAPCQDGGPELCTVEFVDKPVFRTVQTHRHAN
In short: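 Bovine liver enzyme at pH 6.8 with the appropriate p-nitrophenyl glycoside. Incubated with inhibitor 30 min at 37 °C, quenched with 400 mM Na2CO3, and released p-nitrophenol read at 400 nm.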

[6] = target: Oligo-1,6-glucosidase IMA1 (Saccharomyces cerevisiae S288c) (UniProt P53051); experiment: Inhibition of yeast alpha-glucosidase assessed as p-nitrophenol release at 1000 uM after 30 mins measured spectrometrically at 400 nm
[7] = Inhibition of rice alpha-glucosidase assessed as D-glucose release after 10 mins by Glucose B-test; design: species or system Oryza sativa
In short: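 Rice enzyme with maltose as substrate at the enzyme's optimum pH. Incubation with inhibitor ran 10 min at 37 °C. Released D-glucose determined colorimetrically with a glucose test kit.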

[8] = target: T4, Tissue alpha-L-fucosidase (Bos taurus, UniProt Q2KIM0); experiment: Inhibition of bovine epididymis alpha-L-fucosidase assessed as p-nitrophenol release after 30 mins by spectrophotometry
T4 sequence (Q2KIM0 whole entry): T2 sequence (whole entry)
In short: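 Enzyme from bovine epididymis, run at pH 5.5 with the appropriate p-nitrophenyl glycoside substrate. Enzyme, substrate and inhibitor incubated together 30 min at 37 °C. Reaction stopped by adding 400 mM Na2CO3; p-nitrophenol measured spectrometrically at 400 nm.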

[9] = target: Oligo-1,6-glucosidase IMA1 (Saccharomyces cerevisiae S288c) (UniProt P53051); experiment: Inhibition of yeast alpha-glucosidase assessed as D-glucose release at 1000 uM after 30 mins by Glucose B-test
[10] = target: T5, Beta-galactosidase (Bos taurus) (UniProt Q58D55); experiment: Inhibition of bovine liver beta-galactosidase assessed as p-nitrophenol release at 1000 uM after 30 mins by spectrophotometry; in short: as §1
T5 sequence (whole entry): T3 sequence (Q58D55 whole entry)

[11] = system: Penicillium decumbens; experiment: Inhibition of Penicillium decumbens alpha-L-rhamnosidase assessed as p-nitrophenol release at 1000 uM by spectrophotometry; in short: as §1
[12] = Inhibition of rat intestinal amyloglucosidase
[13] = target: Lysosomal alpha-glucosidase (Rattus norvegicus) (UniProt Q6P7A9); experiment: Inhibition of rat intestinal maltase assessed as D-glucose release at 1000 uM after 30 mins by Glucose B-test
In short: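 Brush border membranes from rat small intestine served as the enzyme source, with maltose substrate at pH 5.8. Incubation with inhibitor was 30 min at 37 °C. Released D-glucose was measured colorimetrically by Glucose B-test.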

[14] = target: Lysosomal alpha-glucosidase (Rattus norvegicus) (UniProt Q6P7A9); experiment: Inhibition of rat liver lysosome alpha-glucosidase assessed as D-glucose release at 1000 uM after 30 mins by Glucose B-test
[15] = system: Oryza sativa; experiment: Inhibition of rice alpha-glucosidase assessed as D-glucose release at 1000 uM after 10 mins by Glucose B-test
In short: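 Rice α-glucosidase was assayed with maltose as substrate at the enzyme's optimum pH. Incubation with inhibitor was 10 min at 37 °C. Released D-glucose was determined colorimetrically by Glucose B-test.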

[16] = target: Lactase/phlorizin hydrolase (Rattus norvegicus, UniProt Q02401); experiment: Inhibition of rat intestinal lactase assessed as p-nitrophenol release after 30 mins by spectrophotometry
Sequence of Lactase/phlorizin hydrolase (Q02401 868-1928 limits assumed): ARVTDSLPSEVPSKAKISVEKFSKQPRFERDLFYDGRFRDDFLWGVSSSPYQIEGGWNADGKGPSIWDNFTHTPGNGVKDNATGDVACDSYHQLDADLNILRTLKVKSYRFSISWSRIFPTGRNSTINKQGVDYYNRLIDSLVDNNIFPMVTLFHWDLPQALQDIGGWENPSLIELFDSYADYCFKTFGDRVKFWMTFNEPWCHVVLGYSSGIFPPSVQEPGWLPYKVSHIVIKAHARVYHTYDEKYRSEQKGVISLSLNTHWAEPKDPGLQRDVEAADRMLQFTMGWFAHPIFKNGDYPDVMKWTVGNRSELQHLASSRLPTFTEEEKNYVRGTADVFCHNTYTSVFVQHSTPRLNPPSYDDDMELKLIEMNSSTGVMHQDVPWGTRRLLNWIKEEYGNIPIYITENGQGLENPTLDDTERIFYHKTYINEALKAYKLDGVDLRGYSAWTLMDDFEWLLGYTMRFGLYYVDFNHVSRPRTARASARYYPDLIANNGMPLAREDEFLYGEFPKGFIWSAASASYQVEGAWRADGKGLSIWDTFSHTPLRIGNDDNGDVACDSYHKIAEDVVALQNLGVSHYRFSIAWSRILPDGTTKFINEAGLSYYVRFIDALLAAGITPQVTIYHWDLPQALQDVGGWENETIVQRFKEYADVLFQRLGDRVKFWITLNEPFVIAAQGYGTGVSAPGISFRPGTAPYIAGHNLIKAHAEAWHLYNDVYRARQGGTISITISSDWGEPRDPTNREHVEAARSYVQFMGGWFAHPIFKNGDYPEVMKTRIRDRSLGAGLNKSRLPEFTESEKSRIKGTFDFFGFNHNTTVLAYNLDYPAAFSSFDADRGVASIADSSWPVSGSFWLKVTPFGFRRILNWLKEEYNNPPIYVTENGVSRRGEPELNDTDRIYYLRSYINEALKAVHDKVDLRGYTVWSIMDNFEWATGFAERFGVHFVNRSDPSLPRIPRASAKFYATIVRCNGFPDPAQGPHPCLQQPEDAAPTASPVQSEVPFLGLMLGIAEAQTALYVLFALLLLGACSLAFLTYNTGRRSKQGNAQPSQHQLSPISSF

Sequence of Oligo-1,6-glucosidase IMA1 (Saccharomyces cerevisiae S288c) (P53051 whole entry): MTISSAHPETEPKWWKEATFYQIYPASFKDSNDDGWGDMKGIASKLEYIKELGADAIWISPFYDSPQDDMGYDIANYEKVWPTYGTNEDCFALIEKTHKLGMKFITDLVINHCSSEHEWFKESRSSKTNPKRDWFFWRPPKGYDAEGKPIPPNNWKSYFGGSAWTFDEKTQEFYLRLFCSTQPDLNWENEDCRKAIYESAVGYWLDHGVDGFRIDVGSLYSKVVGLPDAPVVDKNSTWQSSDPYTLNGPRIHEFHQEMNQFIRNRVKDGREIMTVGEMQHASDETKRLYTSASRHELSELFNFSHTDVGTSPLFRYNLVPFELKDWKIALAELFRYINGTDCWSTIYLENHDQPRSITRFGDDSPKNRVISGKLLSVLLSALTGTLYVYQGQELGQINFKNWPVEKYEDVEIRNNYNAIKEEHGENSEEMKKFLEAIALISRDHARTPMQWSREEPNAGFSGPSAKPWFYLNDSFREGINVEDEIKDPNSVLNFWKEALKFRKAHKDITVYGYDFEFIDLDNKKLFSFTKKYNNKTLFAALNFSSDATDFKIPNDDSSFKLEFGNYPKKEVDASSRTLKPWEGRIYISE
Sequence of Lysosomal alpha-glucosidase (Rattus norvegicus) (Q6P7A9 whole entry): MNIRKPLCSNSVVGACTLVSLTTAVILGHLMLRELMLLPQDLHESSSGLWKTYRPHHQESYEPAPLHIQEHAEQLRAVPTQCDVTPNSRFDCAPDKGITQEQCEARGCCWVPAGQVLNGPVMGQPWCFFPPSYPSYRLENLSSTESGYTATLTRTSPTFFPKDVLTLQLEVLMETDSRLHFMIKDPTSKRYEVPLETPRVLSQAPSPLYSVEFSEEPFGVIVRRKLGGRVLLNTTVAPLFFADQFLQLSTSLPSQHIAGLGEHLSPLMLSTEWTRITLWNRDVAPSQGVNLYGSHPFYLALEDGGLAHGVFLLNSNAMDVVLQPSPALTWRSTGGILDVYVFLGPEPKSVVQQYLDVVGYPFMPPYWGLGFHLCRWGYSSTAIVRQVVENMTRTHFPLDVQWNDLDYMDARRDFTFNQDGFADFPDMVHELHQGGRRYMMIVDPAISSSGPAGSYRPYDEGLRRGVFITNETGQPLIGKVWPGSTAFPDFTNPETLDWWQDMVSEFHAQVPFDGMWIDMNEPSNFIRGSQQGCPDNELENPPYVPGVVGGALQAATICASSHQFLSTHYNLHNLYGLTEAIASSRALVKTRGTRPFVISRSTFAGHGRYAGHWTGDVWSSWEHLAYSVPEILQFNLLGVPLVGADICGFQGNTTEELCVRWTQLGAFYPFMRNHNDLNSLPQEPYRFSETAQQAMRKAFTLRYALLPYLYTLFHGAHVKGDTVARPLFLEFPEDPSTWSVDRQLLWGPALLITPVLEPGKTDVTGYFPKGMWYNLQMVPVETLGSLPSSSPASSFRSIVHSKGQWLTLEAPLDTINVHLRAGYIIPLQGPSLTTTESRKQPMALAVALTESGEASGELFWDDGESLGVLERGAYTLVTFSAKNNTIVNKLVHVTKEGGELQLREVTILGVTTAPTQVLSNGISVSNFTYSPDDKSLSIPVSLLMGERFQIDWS
Sequence of Lysosomal alpha-glucosidase (Q6P7A9 whole entry): as above

SMILES: C[C@H]1N[C@H](CO)[C@@H](O)[C@H](O)[C@H]1O
- IC50 [1]: 94 µM
- inhibition [2]: < 50%
- inhibition [3]: < 50%
- IC50 [4]: 19 µM
- IC50 [5]: 260 µM
- inhibition [6]: < 50%
- IC50 [7]: 8 µM

SMILES: C[C@@H]1C[C@H](O)[C@@H]2[C@@H](O)[C@H](O)[C@@H](CO)N21 (relative stereo) [HYACINTHACINE B4]
- IC50 [8]: 23 µM
- Activity [9]: inactive
- Activity [10]: inactive
- Activity [11]: inactive
- Activity [3]: inactive
- IC50 [12]: 89 µM
- Activity [13]: inactive
- Activity [14]: inactive
- Activity [15]: inactive

SMILES: C[C@@H]1C[C@@H](O)[C@@H]2[C@H](O)[C@H](O)[C@@H](CO)N21 [HYACINTHACINE B3]
- Activity [9]: inactive
- Activity [10]: inactive
- Activity [11]: inactive
- Activity [3]: inactive
- IC50 [12]: 51 µM
- Activity [13]: inactive
- Activity [14]: inactive
- IC50 [16]: 18 µM
- Activity [15]: inactive
